Measured values taken from ChEMBL document CHEMBL5712902, “Enhanced Anti-lymphoma Activity of CAR19-iNKT Cells Underpinned by Dual CD19 and CD1d Targeting” (Cancer Cell, 2018).
Calls of active or inactive are those of the source. The rule behind the calls is not given here.

Legend:
[1] = system: U-266; experiment: Upregulation of CD1D mRNA expression in human U-266 cells at 10^-6 M upto 96 hrs by RT-PCR analysis; type: functional, cell-based; conditions: dose 1.0 10^-6M
In short: (§1)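 U266 cells were harvested in exponential growth and treated with 10^-6 M ATRA, 10^-6 M GSK343, or both, each diluted from a 1 mM 1000x PBS stock. Vehicle control was 0.01% DMSO. Incubation ran up to 96 hr, then CD1D mRNA was read by RT-PCR or CD1d protein by flow cytometry at set time points.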

[2] = system: U-266; experiment: Upregulation of CD1D protein expression in human U-266 cells at 10^-6 M upto 96 hrs by flow cytometric analysis; type: functional, cell-based; conditions: dose 1.0 10^-6M; in short: as §1
[3] = system: CLL cell; experiment: Upregulation of CD1D mRNA expression in human CLL cells at 10^-6 M upto 96 hrs by RT-PCR analysis; type: functional, cell-based; conditions: dose 1.0 10^-6M
In short: (§2)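 Primary CLL cells were treated with 10^-6 M ATRA, freshly prepared in DMSO, protected from light and diluted to a 1 mM 1000x stock in PBS. Vehicle control was 0.01% DMSO. Cells were incubated for up to 96 hr, then CD1d was read by RT-PCR for mRNA or flow cytometry for surface protein at set time points.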

[4] = system: U-266; experiment: Upregulation of CD1D mRNA expression in human U-266 cells at 10^-6 M upto 96 hrs in presence of GSK343 by RT-PCR analysis; type: functional, cell-based; conditions: dose 1.0 10^-6M; in short: as §1
[5] = system: CLL cell; experiment: Upregulation of CD1D protein expression in human CLL cells at 10^-6 M upto 96 hrs by flow cytometric analysis; type: functional, cell-based; conditions: dose 1.0 10^-6M; in short: as §2
[6] = system: U-266; experiment: Upregulation of CD1D protein expression in human U-266 cells at 10^-6 M upto 96 hrs in presence of GSK343 by flow cytometric analysis; type: functional, cell-based; conditions: dose 1.0 10^-6M; in short: as §1
[7] = Cytotoxicity against human CLL cells assessed as reduction in cell viability at 10^-6 M after 48 to 96 hrs by tryphan blue assay; type: toxicity, cell-based; conditions: 1 µM, time 48-96 hrs, dose 1 10^-6M

Row | Structure (SMILES) | Activity [1] | Activity [2] | Activity [3] | Activity [4] | Activity [5] | Activity [6] | Activity [7]
1 | CCCc1cc(C)[nH]c(=O)c1CNC(=O)c1cc(-c2ccnc(N3CCN(C)CC3)c2)cc2c1cnn2C(C)C | inactive | inactive | – | – | – | – | –
2 | CC1=C(/C=C/C(C)=C/C=C/C(C)=C/C(=O)O)C(C)(C)CCC1 [TRETINOIN] | – | – | Active | Active | Active | Active | Non-Toxic
